Data published in publication PMC7613134 (Nature, 2021).

Key:
[1] = target: METTL3/METTL14 heterodimer (Homo sapiens, UniProt Q86U44); assay: Surface plasmon resonance; assay type: binding; conditions: 50 µM SAM in running buffer
[2] = target: T1, METTL16 (Homo sapiens, UniProt Q86W50); assay: RNA methyltransferase RFMS activity assay; assay type: biochemical; conditions: dose-range, top concentration 120 μM
T1 sequence (Q86W50 1-562): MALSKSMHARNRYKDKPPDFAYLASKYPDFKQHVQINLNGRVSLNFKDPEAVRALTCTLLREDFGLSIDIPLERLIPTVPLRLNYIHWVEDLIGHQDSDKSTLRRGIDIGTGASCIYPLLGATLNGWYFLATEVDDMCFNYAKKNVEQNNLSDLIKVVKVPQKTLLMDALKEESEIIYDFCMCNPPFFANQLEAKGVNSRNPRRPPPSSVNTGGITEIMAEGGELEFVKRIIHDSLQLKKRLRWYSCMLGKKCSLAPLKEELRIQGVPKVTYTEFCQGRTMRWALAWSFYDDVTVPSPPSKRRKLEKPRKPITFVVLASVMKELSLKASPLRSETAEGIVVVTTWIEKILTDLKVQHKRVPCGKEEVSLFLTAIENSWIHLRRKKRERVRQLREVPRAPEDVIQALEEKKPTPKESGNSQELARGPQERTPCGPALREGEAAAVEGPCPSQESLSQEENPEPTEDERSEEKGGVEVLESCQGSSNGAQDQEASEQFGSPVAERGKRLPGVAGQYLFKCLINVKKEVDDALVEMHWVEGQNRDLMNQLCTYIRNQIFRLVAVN

[3] = system: panel of 468 kinases; assay: KINOMEscan kinase binding panel; conditions: 10 µM; inhibition = less than 50% control activity
[4] = system: m6A on poly-A+-enriched RNA, MOLM-13 cells; assay: RNA nucleoside quantification by mass spectrometry in MOLM-13; assay type: cell-based, human; conditions: MOLM-13, 24 hours
[5] = system: panel of human AML cell lines; assay: Proliferation assay, AML cell line panel; assay type: cell-based; conditions: 0.04-50 μM, read on day 6
[6] = system: normal human cord blood CD34+ cells; assay: Colony-forming efficiency of cord blood CD34+ cells; assay type: cell-based; conditions: 1, 5 or 10 µM
In short: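 Human cord-blood CD34+ cells were plated in StemMACS HSC-CFU semi-solid medium with the test compound at the indicated concentrations or DMSO. Colonies were counted by microscopy 12–14 days after plating.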

[7] = system: primary murine AML cells; assay: Colony forming; assay type: cell-based, mouse; conditions: 1 μM
In short: (§1)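 Lineage-negative cells from wild-type mice or primary murine AML cells, 10,000 per well, were plated in triplicate wells of M3434 methylcellulose with 1 μM test compound. Colonies were counted after 7 days. Another 10,000 cells were then re-seeded and re-counted weekly through the 3rd replating.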

[8] = system: normal haematopoietic stem and progenitor cells (HSPCs); assay: Colony forming; assay type: cell-based, mouse; conditions: 1 μM, WT Lin- cells
In short: as §1

[9] = system: MOLM-13 and primary murine AML cells; assay: Flow cytometry of differentiation, cell cycle and apoptosis in AML cells; assay type: cell-based
In short: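 Human and/or mouse AML cells were exposed to DMSO or test compound and analysed at the indicated timepoints on an LSRFortessa. Myeloid differentiation was read by anti-mouse CD11b PE/Cy5 or anti-human CD11b PE staining. Apoptosis was read by Annexin V staining. Cell cycle was read by BrdU incorporation with FITC or APC BrdU flow kits.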

[10] = system: non-leukaemic haemopoietic cell line HPC7; assay type: cell-based
[11] = system: SP1 and BRD4 protein levels, MOLM-13 cells; assay: Western blot of METTL3 biomarkers in MOLM-13; assay type: cell-based, human; conditions: MOLM-13, 72 hours
In short: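 MOLM-13 cells were exposed to DMSO or indicated concentrations of test compound for 72 h. Pellets were lysed in 50 mM Tris-HCl pH 8, 450 mM NaCl, 0.1% NP-40 and 1 mM EDTA, with 1 mM DTT and protease/phosphatase inhibitors. Immunoblots were probed with anti-SP1, N- and C-terminal anti-BRD4, and actin or GAPDH antibodies.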

[12] = system: m6A peaks on poly-A+-enriched RNA, MOLM-13 cells; assay: m6A-meRIP-seq and meRIP-qPCR in MOLM-13 cells; assay type: cell-based, human
[13] = system: MOLM-13 cells; assay: Polysome fractionation and RT-qPCR in MOLM-13 cells; assay type: cell-based, human
In short: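 MOLM-13 cells (5 × 10^7) were exposed to DMSO or 1 μM test compound for 72 h, then to 0.1 mg/ml cycloheximide for 5 min at 37 °C. Lysates were fractionated on a sucrose gradient. RNA from each fraction, or total RNA (RNeasy), was quantified by RT-qPCR in triplicate, normalised to GAPDH, using the standard-curve or comparative CT method.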

[14] = Pharmacokinetic analysis in mice; assay type: in vivo, mouse; conditions: single intra-peritoneal dose of 50 mg/kg, over 24h
[15] = system: human AML patient derived xenografts (PDX); assay: Human AML patient derived xenograft; assay type: in vivo, mouse
[16] = system: primary murine MLL-AF9/Flt3^Itd/+ AML; assay: Primary murine MLL-AF9/Flt3Itd/+ AML in vivo model; set-up: species or system mouse
[17] = system: normal haematopoiesis; assay: Toxicity on normal haematopoiesis in vivo; set-up: species or system mouse; conditions: 50 mg/kg daily for 14 days
[18] = system: METTL3/14; conditions: read-out: Km of SAM for METTL3/14; cited from earlier work
[19] = MOLM-13 and primary murine AML cells
[20] = murine or patient-derived AML cells from treated primary transplants

Chain of METTL3/METTL14 heterodimer (Q86U44 whole entry): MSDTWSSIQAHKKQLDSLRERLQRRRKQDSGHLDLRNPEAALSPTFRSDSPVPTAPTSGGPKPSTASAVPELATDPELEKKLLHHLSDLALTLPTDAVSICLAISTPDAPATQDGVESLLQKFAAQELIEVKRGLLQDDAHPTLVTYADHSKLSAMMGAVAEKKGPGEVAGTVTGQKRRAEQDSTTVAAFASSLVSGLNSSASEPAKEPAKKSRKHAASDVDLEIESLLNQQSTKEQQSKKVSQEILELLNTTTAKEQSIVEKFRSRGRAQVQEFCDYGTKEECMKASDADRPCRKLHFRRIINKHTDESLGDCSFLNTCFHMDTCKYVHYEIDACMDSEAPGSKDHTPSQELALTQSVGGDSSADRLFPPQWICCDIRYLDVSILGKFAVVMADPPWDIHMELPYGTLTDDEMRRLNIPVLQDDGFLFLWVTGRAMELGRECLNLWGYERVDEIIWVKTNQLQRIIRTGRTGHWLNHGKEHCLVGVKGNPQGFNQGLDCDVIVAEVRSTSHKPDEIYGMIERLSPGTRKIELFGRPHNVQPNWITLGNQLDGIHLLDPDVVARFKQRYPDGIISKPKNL
Chain of METTL3/METTL14 heterodimer (Q9HCE5 whole entry partner): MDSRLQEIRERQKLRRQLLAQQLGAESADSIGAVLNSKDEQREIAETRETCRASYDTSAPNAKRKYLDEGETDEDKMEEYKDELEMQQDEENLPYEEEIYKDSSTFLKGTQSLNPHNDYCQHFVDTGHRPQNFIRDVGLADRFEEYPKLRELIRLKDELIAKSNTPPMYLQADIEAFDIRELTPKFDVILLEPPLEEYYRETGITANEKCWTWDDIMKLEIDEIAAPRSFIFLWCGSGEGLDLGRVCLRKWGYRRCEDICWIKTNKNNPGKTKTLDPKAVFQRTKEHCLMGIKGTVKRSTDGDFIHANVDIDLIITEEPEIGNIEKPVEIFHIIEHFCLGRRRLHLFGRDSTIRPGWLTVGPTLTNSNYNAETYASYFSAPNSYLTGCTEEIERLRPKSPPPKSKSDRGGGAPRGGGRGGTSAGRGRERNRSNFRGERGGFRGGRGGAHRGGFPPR

O=C(NCc1cn2cc(CNCC3CCCCC3)ccc2n1)c1cc(=O)n2ccccc2n1 [STM2457]
binding mode with SAM in the SPR running buffer [1]: co-factor competitive binding mode
inhibition of METTL16 [2]: no inhibition
inhibitory effect on kinase panel [3]: no inhibitory effect
m6A on poly-A+-enriched RNA [4]: concentration-dependent reduction
other RNA modifications (m6Am, m6_2A, m7G) on poly-A+-enriched RNA [4]: No changes were detected
proliferation of human AML cell line panel [5]: significant growth reduction in a concentration-dependent manner
colony-forming ability of normal human cord blood CD34+ cells [6]: did not affect
clonogenic potential of primary murine AML cells [7]: significantly reduced
colony forming of normal haematopoietic stem and progenitor cells (HSPCs) [8]: no effect
apoptosis in human and mouse AML models ([9]; Annexin V, 1 µM): induced apoptosis
cell cycle (BrdU) [9, 19]: cell cycle arrest
myeloid differentiation (CD11b/Mac1) [9, 19]: significant myeloid differentiation
apoptosis in normal non-leukaemic haemopoietic cells ([10]; Annexin V, 1 µM): not in normal non-leukaemic haemopoietic cells
differentiation and cell cycle in HPC7 ([10]; non-leukaemic HPC7, 1 µM): the same effects were not identified
SP1 and BRD4 protein levels [11]: dose-dependent reduction
m6A levels in METTL3-dependent substrates including HOXA10 and MYC (meRIP-qPCR) ([12]; MOLM-13, 1 µM, 24 or 48 hours): reduced m^6A levels
m6A peaks reduced upon treatment ([12]; MOLM-13, 1 μM, 48 hours, of 11,909 m6A peaks identified): 4,666
polysome profile ([13]; MOLM-13, 1μM, 72 hours): loss of high polysome fractions
overall RNA expression levels of BRD4 and SP1 ([13]; MOLM-13, RT-qPCR of total RNA): showed no alterations
half-life / exposure in vivo [14]: sufficient half-life
human CD45+ cells in bone marrow and spleen ([15]; 50 mg/kg): reduction of human CD45^+ cells in bone marrow and spleen
mouse lifespan in PDX ([15]; 50 mg/kg IP daily): significantly prolonged
toxicity and body weight in PDX mice ([15]; 50 mg/kg IP daily): no overt toxicity or effect on mouse body weight
engraftment and AML expansion in PDX ([15]; 50 mg/kg IP daily, 3 PDX models): impairment of engraftment and AML expansion
total m6A levels on poly-A+-enriched RNA in PDX bone marrow ([15]; 30 or 50 mg/kg): significantly reduced
CD48+ intensity of L-GMP cells ([16]; 30 mg/kg): increased
engrafted AML cells in bone marrow ([16]; 30 mg/kg): reduction in the engrafted AML cells
spleen size ([16]; 30 mg/kg): reduction in spleen size
CD93+ and L-GMP leukaemia stem cell populations ([16]; bone marrow, PDX 50 mg/kg and murine model 30 mg/kg): significantly reduced
AML cells in peripheral blood after re-transplantation [16, 20]: marked decrease
lifespan after re-transplantation [16, 20]: significant lifespan prolongation
bone marrow HSCs and early progenitors, peripheral blood counts, body weight [17]: No significant changes
m6A levels on poly-A+-enriched RNA of healthy bone marrow [17]: significantly reduced

C[S+](CC[C@H](N)C(=O)[O-])C[C@H]1O[C@@H](n2cnc3c(N)ncnc32)[C@H](O)[C@@H]1O (stereo partly shown) [SAM, S-adenosyl methionine]
Km [18]: 0.1 µM
